Compound activity: PubChem BioAssay, Sanford-Burnham Center for Chemical Genomics
Diaphorase inh: counter-screen for diaphorase-based assays: diaphorase inhibitors and chemical oxidizers; diaphorase resazurin-to-resorufin fluorescence, NADH, 16 min; bacterial (C. kluyveri) enzyme, not human; inhibition, % at 20 µM; 0.69% of 190,000 active;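 active means primary screen inhibition at 20 µM above a set limit, cut at about 50% in these data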
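System: Bacterial diaphorase enzyme (C. kluyveri) | Incubation: 16-min room-temperature incubation before reading | Benchmarks: No-NADH positive control and DMSO neutral control | Measured by: Resorufin fluorescence 544/590 nm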
PMI act: activators of human phosphomannose isomerase. 0.005% of 190,000 active. activation factor at 20 µM. AID 1214. P34949. purified human PMI, coupled resazurin fluorescence, 20 min; stronger effect = higher value; 1 = vehicle control, 0 substrate-free wells;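 active means activation factor of 2 or more at 20 µM, relative to plate controls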
Target sequence (P34949 whole entry, looked up): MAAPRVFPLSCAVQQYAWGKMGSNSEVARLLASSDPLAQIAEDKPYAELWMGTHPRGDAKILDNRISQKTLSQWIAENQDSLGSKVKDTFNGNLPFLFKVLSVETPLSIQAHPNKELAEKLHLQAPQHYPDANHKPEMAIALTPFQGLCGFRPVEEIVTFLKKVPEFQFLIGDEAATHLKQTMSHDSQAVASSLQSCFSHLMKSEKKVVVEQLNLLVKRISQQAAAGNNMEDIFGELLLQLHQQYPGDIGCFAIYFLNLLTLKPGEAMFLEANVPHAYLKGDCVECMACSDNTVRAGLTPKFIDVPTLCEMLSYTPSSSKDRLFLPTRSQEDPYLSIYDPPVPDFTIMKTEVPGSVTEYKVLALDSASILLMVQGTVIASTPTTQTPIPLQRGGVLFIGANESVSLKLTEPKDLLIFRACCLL
G6PDH CS: L. mesenteroides G6PDH inhibition counter-screen | Purified L. mesenteroides G6PDH, diaphorase/resazurin coupled fluorescence, 45 min | inhibition, % at 5 µM | 0.12% of 200,000 active; in the data active means inhibition above about 50%
Diaph act CS: diaphorase activation or chemical reduction counter-screen. 0.005% of 190,000 active. Diaphorase/resazurin coupled assay, resorufin fluorescence, 16 min; stronger effect = higher value; 1 = vehicle wells, 0 = NADH-free wells. AID 1229. activation factor at 20 µM;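 active means diaphorase activity raised at least twofold by the compound at 20 µM; inactive means activation factor below 2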
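Material: Purified diaphorase enzyme from Clostridium kluyveri | Buffer or medium: 50 mM HEPES pH 7.4 with 4.542 mM MgCl2, 0.005% Tween 20 | Times: 16 min enzyme reaction, ambient temperature | Signal: Red resorufin fluorescence at 544/590 nm excitation/emission | Measure: Increased resorufin signal from activators or reducing compounds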
PMI act satM6P: increases human PMI activity with near-saturating mannose 6-phosphate. P34949. coupled PMI enzyme assay, resazurin fluorescence, 20 min; stronger effect = higher value; 1 = untreated enzyme, 0 = substrate-free blank. activation factor at 20 µM. 0.34% of 190,000 active. AID 1216;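 active means activation factor of 2 or more at 20 µM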
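Material: human phosphomannose isomerase with PGI, G6PDH, diaphorase coupling enzymes. Quantity: 15 ng/mL PMI. Medium: HEPES pH 7.4 buffer with MgCl2 and Tween-20. Reagent: Near-saturating mannose-6-phosphate, 1.0 mM. Compound: 20 µM single dose. Times: enzyme reaction with compound 20 min at room temperature. Detection: resorufin fluorescence at Ex 544/Em 590 nm.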
Large screens that a line does not name were inactive. Most compounds without a hit are left out; they make up all but 1.1% or so of the library.

CCC(=O)NC(c1cccs1)c1cc([N+](=O)[O-])c2cccnc2c1O (centres undefined)	none
Cc1ccc(NC(=O)Cc2cc(C(=O)O)c3ccccc3n2)c(C)c1	none
O=C(Nc1ccccc1O)c1ccc(NS(=O)(=O)c2cccc3cccnc23)cc1	none
CSc1nncc(/C(C)=N\Nc2ccccc2)n1	none
O=C(CSc1nnc(SCc2cccc3ccccc23)s1)N=Nc1c(O)[nH]c2ccccc12	none
COc1ccc(C(=O)Nc2ccc(Cl)cc2C(=O)N2CCCC(C)C2)cc1OC (centres undefined)	none
O=C(C1=C[C@@H](c2ccc3c(c2)OCO3)C[C@@H](OCCCCO)O1)N1CCN(Cc2ccc3c(c2)OCO3)CC1	none
CCCCN(CC)C(=O)CSc1nc2n[nH]c(C)c2c(=N)n1-c1cccc(C)c1	Diaphorase inh 66
O=C(COC(=O)CCc1c[nH]c2ccccc12)NC(c1ccccc1)c1ccccc1	none
CCCc1nc2c(c(=O)c3ccccc3n2C)c(=O)n1-c1ccc(F)cc1	Diaphorase inh 78
O=C(O[C@@H]1OC2COC(=O)c3cc(O)c(O)c(O)c3-c3c(cc(O)c(O)c3O)C(=O)O[C@@H]([C@H]1O)[C@@H]2O)c1cc(O)c(O)c(O)c1	Diaphorase inh 62
O=C(CN1CC(=O)Oc2ccccc21)OCC(=O)c1ccc(F)cc1	Diaphorase inh 51
CCOC(=O)NC1(NC(C)C)Oc2ccccc2O1	none
N#Cc1c(N)nc2c(c1-c1ccc(F)cc1)c(=O)nc1sccn12	none
COc1cc(OC)cc(C(=O)NCc2cc(C)nc3ccccc23)c1	Diaphorase inh 76
Cc1nc2ccc(NC(=S)NCCCO)cc2nc1C	G6PDH CS 56
Cn1cc2ccc(N)cc2n1	Diaphorase inh 70, G6PDH CS 54
Oc1ccccc1CNc1cccc2cccnc12	Diaphorase inh 66, G6PDH CS 52
CN(C)c1cc(N/N=C/c2ccc(Cl)cc2)nc(N(C)C)n1	Diaphorase inh 54
Cc1cc(C)c2nc(SCC(=O)NCCC3=CCCCC3)cc(C)c2c1	none
CCOC(=O)N1CCN(Cc2ccc(O)c3ncccc23)CC1	Diaphorase inh 72
Cc1cccc(C(=O)NC(=S)Nc2ccccc2C(=O)O)c1	Diaphorase inh 51
Clc1cccc(/C(Cc2nc3ccccc3[nH]2)=N\Nc2ccccc2)c1	PMI act satM6P 2.5
Cc1ccc(NS(=O)(=O)c2ccc(Br)cc2)nc1	none
CCOC(=O)NC1(Nc2ccc(C)cc2)Oc2ccccc2O1	Diaphorase inh 54
COc1ccc(OCC(=O)Nc2cccc(C(=O)Nc3ccccc3C(=O)O)c2)cc1	none
COc1ccc(CN2CCN(S(=O)(=O)c3ccc(NC(C)=O)cc3)CC2)cc1OC	none
Cc1ccc(C2=NN=C(NC(=O)CSc3nncn3C)SC2)cc1	none
CCC1(C)Cc2sc3c(=O)[nH]c(=S)[nH]c3c2CO1 (centres undefined)	Diaphorase inh 84
Cn1c(N)c(C(=O)COC(=O)COc2ccc3ccccc3c2)c(=O)n(C)c1=O	none
O=C(O)c1cccc(-c2ccc(/C=N/NC(=O)c3cccnc3)o2)c1	none
Cc1ccc(S(=O)(=O)n2nc(-c3ccco3)nc2N)cc1	none
CC(=O)N1CCN(c2ccc(NC(=S)NC(=O)COc3ccc(C(C)(C)C)cc3)cc2)CC1	none
O=C(CNC(=S)N(Cc1ccccc1)Cc1cccnc1)NCCN1CCOCC1	none
CSC1=NC(C(Cl)(Cl)Cl)N=C(c2ccc(C)cc2)N1 (centres undefined)	PMI act satM6P 2.3
CCCCCOc1ccc(/C=c2\sc3nc(=O)c(-c4ccccc4)nn3c2=O)cc1OC	none
CC(C)OC(=O)CSc1nnc2c(n1)[nH]c1ccc(F)cc12	none
COc1ccccc1N1CCN(C2=Nc3cccc4cccc2c34)CC1	none
C/C(=N\NC(=O)c1cccc(N/N=C(\C)c2ccccc2)c1)c1ccccc1	PMI act satM6P 2.7
N#C/C(=C\c1ccc(N2CCOCC2)o1)c1nc2ccccc2[nH]1	none
C/C(=N\NC(=O)c1cccc([N+](=O)[O-])c1)c1ccncc1	none
Nc1c(C(=O)NC2CCCC2)c2nc3ccccc3nc2n1N	Diaphorase inh 50
O=C(CSc1ccc(-c2ccco2)nn1)N1CCCC1	none
CC(=O)N(Cc1ccc(F)cc1)c1cccc(C)c1C	none
CCOC(=O)N1CCN(C2=Nc3cccc4cccc2c34)CC1	G6PDH CS 58
O=C(NNC(=S)NC(=O)c1ccccc1[N+](=O)[O-])c1ccccc1O	Diaphorase inh 59
CCC(Sc1nc2n[nH]c(C)c2c(=N)n1-c1cccc(Cl)c1)C(=O)NCCOC (centres undefined)	none
COc1ccc(C2CC(=O)N3CN(c4ccccc4F)CSC3=C2C#N)cc1OC (centres undefined)	Diaphorase inh 53
CC(C)[C@H](NC(N)=O)C(=O)NCCc1ccc(Cl)cc1	Diaphorase inh 67
O=C1C2=C(c3ccccc31)[N+](=O)C1CCCCC1N2[O-] (centres undefined)	Diaphorase inh 76
O=C(Nc1ccccc1F)c1ccc(-n2cncn2)nc1	none
COc1ccc2[nH]c(=O)c(C(c3nnnn3CC3CCCO3)N3CCc4ccccc4C3)cc2c1 (centres undefined)	Diaphorase inh 52
C/C(=N\Nc1cccc(C(F)(F)F)c1)c1ccc(O)cc1	PMI act satM6P 2.1
Brc1ccc(-c2nn3c(-c4ccco4)nnc3s2)o1	PMI act satM6P 2
N/C(COc1ncn(-c2ccccc2)n1)=N\S(=O)(=O)c1ccc(Cl)cc1Cl	Diaphorase inh 61
CC(C)CN=Cc1c(O)c([N+](=O)[O-])cc2oc3c(c12)CCCC3	Diaphorase inh 56
COC(=O)c1sc2nc3c(c(-c4cccs4)c2c1N)CCCC3	none
COC(=O)C1=C(O)/C(=C\c2ccc(CNS(=O)(=O)c3ccc(Cl)cc3)o2)N=C1C	none
O=C(O)c1cccc(-n2cccc2/C=C2/NC(=O)N(c3ccc(Cl)cc3)C2=O)c1	Diaphorase inh 62
CCOC(=O)C(=O)NNc1cccc(C)c1C	PMI act satM6P 2.2
O=C1CCNc2ccc(-c3ccccc3)cc21	none
CC(=O)OCCCNc1cc(SCc2ccco2)c2nonc2c1[N+](=O)[O-]	Diaphorase inh 87
CCN1CCN(C(=S)Nc2cc(S(=O)(=O)N(CC)CC)ccc2C)CC1	none
O=C(c1ccccc1)c1c[nH]c(C(=O)NCc2cccnc2)c1	none
CCC(=O)OCCNc1cc(Sc2nc3ccccc3s2)c2nonc2c1[N+](=O)[O-]	Diaphorase inh 58
CC1(C)Cc2ccccc2C2CC(O)C(=O)N21 (centres undefined)	PMI act satM6P 2
On1c2c(c3c4nonc4ccc31)CCCC2	Diaphorase inh 56
Cc1cc(C(=O)N/N=C/c2ccc(O)c(O)c2O)c(C)n1-c1ccccc1	Diaphorase inh 89
Cc1cc(C)c2nc3nc(C)c(C)cc3c(N)c2c1	none
Cc1ccc(-n2c(-c3ccccc3)c[n+]3c2CCC3)cc1	Diaphorase inh 79
Cc1cc(/C=N/NC(=O)c2ccncc2)c(C)n1-c1ccccc1	none
